From ChEMBL document CHEMBL1131936, “Structure-activity relationships of a series of benzothiophene-derived NPY Y1 antagonists: optimization of the C-2 side chain” (Bioorg Med Chem Lett, 1999) come the findings set out here.

The structures appear in SMILES notation.

The first experiment deals with T1, Neuropeptide Y receptor type 1 (Homo sapiens, UniProt P25929).
T1 sequence (P25929 whole entry): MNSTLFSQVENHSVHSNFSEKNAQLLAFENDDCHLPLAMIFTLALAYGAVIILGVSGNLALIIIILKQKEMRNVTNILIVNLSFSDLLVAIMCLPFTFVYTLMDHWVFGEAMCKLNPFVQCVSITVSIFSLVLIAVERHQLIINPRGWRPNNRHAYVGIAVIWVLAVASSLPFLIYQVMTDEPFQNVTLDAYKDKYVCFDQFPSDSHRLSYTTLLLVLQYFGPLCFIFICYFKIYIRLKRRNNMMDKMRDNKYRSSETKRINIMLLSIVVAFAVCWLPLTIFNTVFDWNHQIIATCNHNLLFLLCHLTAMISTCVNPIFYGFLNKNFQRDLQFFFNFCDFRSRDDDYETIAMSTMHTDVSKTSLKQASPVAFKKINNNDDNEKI
Kind of experiment: Ability to displace [125I]pPYY from AV12 cell line stably transfected with cloned human neuropeptide Y receptor type 1. The experiment is classed as cell-based. The essentials:
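Membranes prepared from AV12 cells stably transfected with the human Y1 receptor; test compound displacement of 125I-porcine PYY binding measured, method as previously reported. Ki reported in μM.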
As a reminder, the Ki is the equilibrium dissociation constant of an inhibitor or competing ligand from its target. A lower Ki goes with a stronger hold on the target. As for `CN(C)C1CCN(CCc2c(COc3ccc(Br)cc3C(F)(F)F)sc3ccccc23)CC1`, the inhibitory constant (Ki) is 720 nM. Same read-out and setting: the same measure for `CN(C)C1CCN(CCc2c(-c3ccc(Cl)cc3Cl)sc3ccccc23)CC1`: 6500 nM; for `CN(C)C1CCN(CCc2c(/C=N/c3ccc(Cl)cc3Cl)sc3ccccc23)CC1`: 12600 nM; for `Cc1cc(Br)ccc1OCc1sc2ccccc2c1CCN1CCC(N(C)C)CC1`: 420 nM. Still for that read-out and setting: the same measure for `Cc1ccc(OCc2sc3ccccc3c2CCN2CCC(N(C)C)CC2)c(C)c1`: 120 nM. `Clc1ccc(OCc2sc3ccccc3c2CN2CCCCC2)cc1` returned a Ki of 11100 nM. Still for that read-out and setting: the same measure for `CN(C)C1CCN(CCc2c(COc3ccc(Br)cc3)sc3ccccc23)CC1`: 160 nM; for `CN(C)C1CCN(CCc2c(COc3ccc(Br)cc3Br)sc3ccccc23)CC1`: 120 nM; for `CN(C)C1CCN(CCc2c(C(C)(C)Oc3ccc(Cl)cc3Cl)sc3ccccc23)CC1`: 12000 nM. Same read-out and setting: the same measure for `CC(Oc1ccc(Cl)cc1Cl)c1sc2ccccc2c1CCN1CCC(N(C)C)CC1` (stereo unspecified): 1700 nM; for `CN(C)C1CCN(CCc2c(CNc3ccc(Cl)cc3Cl)sc3ccccc23)CC1`: 1700 nM. Still for that read-out and setting: with `CN(C)C1CCN(CCc2c(/C=N/Nc3ccc(Cl)cc3Cl)sc3ccccc23)CC1` the figure was 4500 nM; with `CN(C)Cc1cc(Br)ccc1OCc1sc2ccccc2c1CCN1CCC(N(C)C)CC1`, 2430 nM.

The compound `Cc1ccc(OCc2sc3ccccc3c2CCN2CCC(N(C)C)CC2)cc1` returned an inhibition constant Ki of 370 nM. `Clc1ccc(OCc2sc3ccccc3c2CCN2CCCCC2)cc1` displayed an inhibition constant Ki of 1900 nM.

For the compound `CN(C)C1CCN(CCc2c(COc3ccc(Br)cc3C(N)=O)sc3ccccc23)CC1`, the Ki amounted to 172 nM. In turn, `COCc1cc(Br)ccc1OCc1sc2ccccc2c1CCN1CCC(N(C)C)CC1` came in with a Ki of 11 nM. For `CN(C)C1CCN(CCc2c(C(=O)Nc3ccc(Cl)cc3Cl)sc3ccccc23)CC1`, the Ki was found to be 2300 nM. Same read-out and setting: the same measure for `CN(C)C1CCN(CCc2c(/C=C/c3ccc(Cl)cc3Cl)sc3ccccc23)CC1`: 12400 nM; for `CN(C)C1CCN(CCc2c(C(O)c3ccc(Cl)cc3Cl)sc3ccccc23)CC1` (stereo unspecified): 3800 nM. Still for that read-out and setting: the same measure for `Clc1ccc(OCc2sc3ccccc3c2CCCN2CCCCC2)cc1`: 2600 nM; for `CN(C)C1CCN(CCc2c(COc3ccc(CO)cc3Br)sc3ccccc23)CC1`: 190 nM; for `CN(C)C1CCN(CCc2c(C(=O)c3ccc(Cl)cc3Cl)sc3ccccc23)CC1`: 5600 nM. For `CN(C)C1CCN(CCc2c(Cc3ccc(Cl)cc3Cl)sc3ccccc23)CC1`, affinity was put at a Ki of 4200 nM. Take `CN(C)C1CCN(CCc2c(COc3ccc(C#N)cc3Br)sc3ccccc23)CC1`: the affinity corresponds to a Ki of 380 nM. Still for that read-out and setting: with `CN(C)C1CCN(CCc2c(C#Cc3ccc(Cl)cc3Cl)sc3ccccc23)CC1` the figure was 7900 nM; with `Cc1ccccc1OCc1sc2ccccc2c1CCN1CCC(N(C)C)CC1`, 420 nM. Still for that read-out and setting: the same measure for `CN(C)C1CCN(CCc2c(COc3ccc(Br)cc3CO)sc3ccccc23)CC1`: 15 nM. Still for that read-out and setting: with `Cc1cc(C)c(OCc2sc3ccccc3c2CCN2CCC(N(C)C)CC2)c(C)c1` the figure was 2420 nM.

On to `CC(CN1CCC(N(C)C)CC1)c1c(COc2ccc(Cl)cc2Cl)sc2ccccc12` (stereo unspecified), for which the Ki came to 690 nM. Same read-out and setting: with `CN(C)C1CCN(CCc2c(COc3ccc(C(F)(F)F)cc3)sc3ccccc23)CC1` the figure was 740 nM.

Compound `Cc1ccc(OCc2sc3ccccc3c2CCN2CCC(N(C)C)CC2)c(Br)c1` returned a Ki of 78 nM. Still for that read-out and setting: with `CN(C)C1CCN(CCc2c(COc3c(Br)cc(Br)cc3Br)sc3ccccc23)CC1` the figure was 3600 nM. As for `CN(C)C1CCN(CCc2c(COc3ccc(Cl)cc3)sc3ccccc23)CC1`, the Ki was found to be 310 nM.

As to `COC(c1ccc(Cl)cc1Cl)c1sc2ccccc2c1CCN1CCC(N(C)C)CC1` (stereo unspecified), the Ki amounted to 4000 nM.

The compound `C=CCc1ccccc1OCc1sc2ccccc2c1CCN1CCC(N(C)C)CC1` displayed a Ki of 980 nM. Same read-out and setting: the same measure for `CNCc1cc(Br)ccc1OCc1sc2ccccc2c1CCN1CCC(N(C)C)CC1`: 660 nM. Still for that read-out and setting: the same measure for `CN(C)C1CCN(CCc2c(CCOc3ccc(Cl)cc3Cl)sc3ccccc23)CC1`: 2800 nM. With `CN(C)C1CCN(CCc2c(COc3ccc(Cl)cc3Cl)sc3ccccc23)CC1`, the inhibition constant (Ki) was found to be 140 nM. `CN(C)C1CCN(CCc2c(COc3ccccc3)sc3ccccc23)CC1` came in with a Ki of 1260 nM. Same read-out and setting: with `CN(C)C1CCN(CCc2c(COc3ccccc3I)sc3ccccc23)CC1` the figure was 380 nM; with `CN(C)C1CCN(CCc2c(COc3ccccc3C=O)sc3ccccc23)CC1`, 2760 nM. Compound `CN(C)C1CCN(CCc2c(COc3ccc(Br)cc3C#N)sc3ccccc23)CC1` registered an inhibition constant Ki of 13 nM.

In turn, `CN(C)C1CCN(CCc2c(C(Oc3ccc(Cl)cc3Cl)c3ccccc3)sc3ccccc23)CC1` (stereo unspecified) displayed an inhibition constant (Ki) of 5800 nM.

The compound `Cc1ccc(OCc2sc3ccccc3c2CCN2CCC(N(C)C)CC2)c(C(C)(C)C)c1` showed an inhibition constant Ki of 2830 nM. Still for that read-out and setting: with `CN(C)C1CCN(CCc2c(COc3ccc(-c4ccccc4)cc3)sc3ccccc23)CC1` the figure was 3700 nM; with `CN(C)C1CCN(CCc2c(CO)sc3ccccc23)CC1`, 88000 nM; with `CN(C)C1CCN(CCc2c(COc3ccccc3CO)sc3ccccc23)CC1`, 450 nM.

Compound `CN(C)C1CCN(CCc2c(COc3ccccc3Br)sc3ccccc23)CC1` had a Ki of 450 nM.

For the next experiment, the target named is T1, Neuropeptide Y receptor type 1. The experiment in a line: Functional Neuropeptide Y receptor type 1 antagonism was evaluated by its ability to reverse NPY induced inhibition of forskolin-stimulated cyclic AMP production in SK-N-MC cells. The experiment is classed as cell-based. The essentials:
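SK-N-MC cells; forskolin-stimulated cyclic AMP production inhibited by NPY, and test compound reversal of this inhibition measured. Ki derived, n = 2–3 determinations.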
As to `CN(C)C1CCN(CCc2c(COc3ccc(Br)cc3CO)sc3ccccc23)CC1`, the inhibition constant Ki was determined as 1200 nM. The same measure, in the same setting: the same measure for `CN(C)C1CCN(CCc2c(COc3ccc(Cl)cc3Cl)sc3ccccc23)CC1`: 4700 nM.
